Results: ChEMBL document CHEMBL5724801, “EUbOPEN Chemogenomics Library - Multiplex” (2024)
“And” between values parts separate entries of the source, which are not always exact repeats. Identical values can stand only once.

Tested on: HEK-293T
Assay: Multiplex assay against HEK293T
Type: toxicity, cell-based
Details: human
Summary of the method: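 Live cells were stained at seeding with Hoechst33342, BioTracker Green Microtubule Cytoskeleton Dye, MitoTracker Red and Annexin V Alexa Fluor 680, then imaged on a CQ1 microscope at 37°C and 5% CO2 after compound addition. CellPathfinder machine-learning gating split cells into Hoechst high-intensity objects or normal cells. Normal cells were split into healthy, pyknosed or fragmented nuclei, and pyknosed cells into mitotic or apoptotic. Tubulin, mitochondrial-mass and membrane-permeability phenotypes are per cents of healthy-nucleus cells.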

[1] = 12 h, 1 µM, compound concentration 1 uM
[2] = 12 h, 10 µM, compound concentration 10 uM
[3] = 24 h, 1 µM, compound concentration 1 uM
[4] = 24 h, 10 µM, compound concentration 10 uM
[5] = 48 h, 1 µM, compound concentration 1 uM
[6] = 48 h, 10 µM, compound concentration 10 uM

## O=c1ccc2ccc(OCCCCN3CCN(c4cccc5sccc45)CC3)cc2[nH]1 [BREXPIPRAZOLE]
[1]
  Population Apoptotic (%): 44% and 42%
  Population Fragmented Nuclei (%): 6% and 5%
  Population Healthy Nuclei (%): 77% and 80%
  Population Hoechst High Intensity Objects (%): 6%
  Population Membrane Permeable-Phenotype (%): 0%
  Population Mitochondria Different-Phenotype (%): 67% and 69%
  Population Mitotic Cells (%): 55% and 57%
  Population Normal (%): 93%
  Population Pyknosed Nuclei (%): 15% and 14%
  Population Tubulin-Different-Phenotype (%): 51% and 47%
  Total Cell Count: 392 and 354
[2]
  Population Apoptotic (%): 82% and 85%
  Population Fragmented Nuclei (%): 17% and 10%
  Population Healthy Nuclei (%): 43% and 66%
  Population Hoechst High Intensity Objects (%): 66% and 41%
  Population Membrane Permeable-Phenotype (%): 0%
  Population Mitochondria Different-Phenotype (%): 97% and 100%
  Population Mitotic Cells (%): 17% and 14%
  Population Normal (%): 33% and 59%
  Population Pyknosed Nuclei (%): 38% and 23%
  Population Tubulin-Different-Phenotype (%): 81% and 62%
  Total Cell Count: 299 and 200
[3]
  Population Apoptotic (%): 41% and 42%
  Population Fragmented Nuclei (%): 10% and 4%
  Population Healthy Nuclei (%): 73% and 87%
  Population Hoechst High Intensity Objects (%): 8% and 2%
  Population Membrane Permeable-Phenotype (%): 0%
  Population Mitochondria Different-Phenotype (%): 51% and 52%
  Population Mitotic Cells (%): 58% and 57%
  Population Normal (%): 91% and 97%
  Population Pyknosed Nuclei (%): 16% and 7%
  Population Tubulin-Different-Phenotype (%): 36% and 35%
  Total Cell Count: 501 and 449
[4]
  Population Apoptotic (%): 91% and 89%
  Population Fragmented Nuclei (%): 12% and 10%
  Population Healthy Nuclei (%): 37% and 59%
  Population Hoechst High Intensity Objects (%): 68% and 46%
  Population Membrane Permeable-Phenotype (%): 0%
  Population Mitochondria Different-Phenotype (%): 100% and 98%
  Population Mitotic Cells (%): 8% and 10%
  Population Normal (%): 31% and 53%
  Population Pyknosed Nuclei (%): 50% and 30%
  Population Tubulin-Different-Phenotype (%): 66% and 57%
  Total Cell Count: 284 and 180
[5]
  Population Apoptotic (%): 49% and 48%
  Population Fragmented Nuclei (%): 9% and 12%
  Population Healthy Nuclei (%): 80% and 79%
  Population Hoechst High Intensity Objects (%): 5% and 3%
  Population Membrane Permeable-Phenotype (%): 0% and 1%
  Population Mitochondria Different-Phenotype (%): 47% and 36%
  Population Mitotic Cells (%): 50% and 51%
  Population Normal (%): 94% and 96%
  Population Pyknosed Nuclei (%): 10% and 7%
  Population Tubulin-Different-Phenotype (%): 28% and 26%
  Total Cell Count: 679 and 644
[6]
  Population Apoptotic (%): 93% and 89%
  Population Fragmented Nuclei (%): 19% and 14%
  Population Healthy Nuclei (%): 30% and 50%
  Population Hoechst High Intensity Objects (%): 67% and 52%
  Population Membrane Permeable-Phenotype (%): 0%
  Population Mitochondria Different-Phenotype (%): 96% and 97%
  Population Mitotic Cells (%): 6% and 10%
  Population Normal (%): 32% and 47%
  Population Pyknosed Nuclei (%): 50% and 34%
  Population Tubulin-Different-Phenotype (%): 51% and 82%
  Total Cell Count: 269 and 170

## CCC(=O)OCC(=O)[C@@]1(OC(=O)CC)[C@@H](C)C[C@H]2[C@@H]3CCC4=CC(=O)C=C[C@]4(C)[C@@]3(Cl)[C@@H](O)C[C@@]21C [BECLOMETHASONE DIPROPIONATE]
[1]
  Population Apoptotic (%): 43% and 47%
  Population Fragmented Nuclei (%): 8% and 5%
  Population Healthy Nuclei (%): 75% and 74%
  Population Hoechst High Intensity Objects (%): 7% and 4%
  Population Membrane Permeable-Phenotype (%): 0%
  Population Mitochondria Different-Phenotype (%): 60% and 75%
  Population Mitotic Cells (%): 56% and 52%
  Population Normal (%): 92% and 95%
  Population Pyknosed Nuclei (%): 15% and 19%
  Population Tubulin-Different-Phenotype (%): 48% and 42%
  Total Cell Count: 388 and 356
[2]
  Population Apoptotic (%): 60% and 68%
  Population Fragmented Nuclei (%): 8% and 6%
  Population Healthy Nuclei (%): 66%
  Population Hoechst High Intensity Objects (%): 14% and 16%
  Population Membrane Permeable-Phenotype (%): 0%
  Population Mitochondria Different-Phenotype (%): 87% and 93%
  Population Mitotic Cells (%): 39% and 31%
  Population Normal (%): 85% and 83%
  Population Pyknosed Nuclei (%): 25% and 27%
  Population Tubulin-Different-Phenotype (%): 65% and 35%
  Total Cell Count: 236 and 252
[3]
  Population Apoptotic (%): 32% and 43%
  Population Fragmented Nuclei (%): 7%
  Population Healthy Nuclei (%): 81%
  Population Hoechst High Intensity Objects (%): 4% and 5%
  Population Membrane Permeable-Phenotype (%): 0%
  Population Mitochondria Different-Phenotype (%): 40% and 52%
  Population Mitotic Cells (%): 67% and 56%
  Population Normal (%): 95% and 94%
  Population Pyknosed Nuclei (%): 11%
  Population Tubulin-Different-Phenotype (%): 31% and 18%
  Total Cell Count: 507 and 446
[4]
  Population Apoptotic (%): 56% and 62%
  Population Fragmented Nuclei (%): 13% and 5%
  Population Healthy Nuclei (%): 65% and 71%
  Population Hoechst High Intensity Objects (%): 11% and 9%
  Population Membrane Permeable-Phenotype (%): 0%
  Population Mitochondria Different-Phenotype (%): 89% and 97%
  Population Mitotic Cells (%): 44% and 37%
  Population Normal (%): 88% and 90%
  Population Pyknosed Nuclei (%): 21% and 23%
  Population Tubulin-Different-Phenotype (%): 73% and 43%
  Total Cell Count: 270 and 243
[5]
  Population Apoptotic (%): 30% and 31%
  Population Fragmented Nuclei (%): 11% and 12%
  Population Healthy Nuclei (%): 78% and 79%
  Population Hoechst High Intensity Objects (%): 4% and 3%
  Population Membrane Permeable-Phenotype (%): 0%
  Population Mitochondria Different-Phenotype (%): 28% and 32%
  Population Mitotic Cells (%): 69% and 68%
  Population Normal (%): 95% and 96%
  Population Pyknosed Nuclei (%): 9% and 8%
  Population Tubulin-Different-Phenotype (%): 18% and 17%
  Total Cell Count: 742 and 655
[6]
  Population Apoptotic (%): 67% and 65%
  Population Fragmented Nuclei (%): 14% and 12%
  Population Healthy Nuclei (%): 72%
  Population Hoechst High Intensity Objects (%): 5%
  Population Membrane Permeable-Phenotype (%): 0%
  Population Mitochondria Different-Phenotype (%): 72% and 90%
  Population Mitotic Cells (%): 32% and 34%
  Population Normal (%): 94%
  Population Pyknosed Nuclei (%): 13% and 15%
  Population Tubulin-Different-Phenotype (%): 43% and 62%
  Total Cell Count: 347 and 283
